Measurements published in ChEMBL document CHEMBL1156469 (2007).
Activity calls are given as the source filed them. The calls are words filed in the database; no cut-off is given here.

How the values were obtained:
[1] = molecular target: T1, Estrogen receptor (Mus musculus) (UniProt P19785); experiment: Reversal of increase in DNA-binding activity of ERalpha in nuclear extracts of mouse MC3T3-E1 cells by electrophoretic mobility shift assays in presence of ICI-182780; type: cell-based
T1 sequence (whole entry): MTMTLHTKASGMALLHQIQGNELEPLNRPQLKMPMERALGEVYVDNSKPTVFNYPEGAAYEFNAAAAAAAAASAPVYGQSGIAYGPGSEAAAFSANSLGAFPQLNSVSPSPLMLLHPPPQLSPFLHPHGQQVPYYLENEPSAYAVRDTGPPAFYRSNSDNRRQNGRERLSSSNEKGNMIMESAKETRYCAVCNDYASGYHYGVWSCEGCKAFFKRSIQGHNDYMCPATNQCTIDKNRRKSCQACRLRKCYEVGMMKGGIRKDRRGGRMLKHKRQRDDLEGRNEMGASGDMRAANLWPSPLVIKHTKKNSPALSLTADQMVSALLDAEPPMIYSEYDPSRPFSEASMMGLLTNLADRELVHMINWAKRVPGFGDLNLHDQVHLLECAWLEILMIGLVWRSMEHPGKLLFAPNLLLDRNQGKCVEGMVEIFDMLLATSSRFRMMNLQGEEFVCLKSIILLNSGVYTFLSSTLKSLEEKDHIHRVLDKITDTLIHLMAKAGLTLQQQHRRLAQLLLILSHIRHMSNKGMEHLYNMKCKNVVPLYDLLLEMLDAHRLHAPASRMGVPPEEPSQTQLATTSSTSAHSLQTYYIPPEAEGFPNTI
Outline: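 Nuclear extracts of MC3T3-E1 cells. ER-binding probe [α-32P]dCTP end-labeled, 20-min binding at room temperature, 5-fold unlabeled competitor where used. Complexes resolved on 5% nondenaturing PAGE in Tris-borate-EDTA pH 8.3, then autoradiography.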

[2] = system: Osteoblast; experiment: Effect on matrix metalloprotease 2 gene expression in rat primary osteoblast cells assessed as expression ratio of treated to untreated control by microarray analysis; type: functional
Outline: (§1)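 Resveratrol-treated and vehicle-treated primary osteoblasts were profiled on a mouse osteogenesis-focused cDNA array (GEArray Q series) built to track gene expression during osteogenic differentiation. Each gene's signal in treated cells was expressed as a ratio to untreated control.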

[3] = system: Osteoblast; experiment: Effect on integrin alpha V gene expression in rat primary osteoblast cells assessed as expression ratio of treated to untreated control by microarray analysis; type: functional; outline: as §1
[4] = system: MC3T3-E1; experiment: Increase in BMP2 expression in mouse MC3T3-E1 cells expressing pBMP2delta1 mutant at 1 uM after 4 hrs by luciferase method relative to control; type: functional, cell-based
Outline: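 MC3T3-E1 cells transfected with BMP-2 promoter–luciferase constructs (full promoter or deletions), treated with 1 μm or vehicle for 4 h; Dual-Luciferase assay; means ± S.D.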

[5] = system: Osteoblast; experiment: Effect on MAD homolog 6 gene expression in rat primary osteoblast cells assessed as expression ratio of treated to untreated control by microarray analysis; type: functional
[6] = molecular target: Proto-oncogene tyrosine-protein kinase Src (Mus musculus) (UniProt P05480); experiment: Reversal of increase in Src kinase phosphorylation in mouse MC3T3-E1 cells transfected with dominant-negative mutant Src expression vector at 1 uM; type: cell-based
Chain of Proto-oncogene tyrosine-protein kinase Src (Mus musculus) (P05480 2-535 limits assumed): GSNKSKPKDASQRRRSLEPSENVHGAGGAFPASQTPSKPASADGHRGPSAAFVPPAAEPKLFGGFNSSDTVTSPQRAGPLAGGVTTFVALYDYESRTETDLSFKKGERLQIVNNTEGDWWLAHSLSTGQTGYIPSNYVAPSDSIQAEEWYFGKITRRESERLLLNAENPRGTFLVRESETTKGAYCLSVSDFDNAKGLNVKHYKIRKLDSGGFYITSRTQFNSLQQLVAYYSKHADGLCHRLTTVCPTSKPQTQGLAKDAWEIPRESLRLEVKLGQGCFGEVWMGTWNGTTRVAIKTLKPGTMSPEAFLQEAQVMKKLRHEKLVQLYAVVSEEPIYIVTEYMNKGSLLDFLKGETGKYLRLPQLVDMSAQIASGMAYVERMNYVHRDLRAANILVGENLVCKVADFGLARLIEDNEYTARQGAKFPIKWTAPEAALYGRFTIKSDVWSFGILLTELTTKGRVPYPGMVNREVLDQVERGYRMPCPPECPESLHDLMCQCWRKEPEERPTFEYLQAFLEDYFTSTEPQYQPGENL
Outline: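 Src phosphorylation, ERα nuclear translocation and BMP-2 protein analysed by Western blot with ECL detection. Three independent experiments.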

[7] = molecular target: RAC-alpha serine/threonine-protein kinase (Homo sapiens) (UniProt P31749); experiment: Reversal of induction of Akt inactivation in human MDA-MB-231 cells transfected with constitutively activated Akt mutant; type: cell-based
Chain of RAC-alpha serine/threonine-protein kinase (Homo sapiens) (P31749 whole entry): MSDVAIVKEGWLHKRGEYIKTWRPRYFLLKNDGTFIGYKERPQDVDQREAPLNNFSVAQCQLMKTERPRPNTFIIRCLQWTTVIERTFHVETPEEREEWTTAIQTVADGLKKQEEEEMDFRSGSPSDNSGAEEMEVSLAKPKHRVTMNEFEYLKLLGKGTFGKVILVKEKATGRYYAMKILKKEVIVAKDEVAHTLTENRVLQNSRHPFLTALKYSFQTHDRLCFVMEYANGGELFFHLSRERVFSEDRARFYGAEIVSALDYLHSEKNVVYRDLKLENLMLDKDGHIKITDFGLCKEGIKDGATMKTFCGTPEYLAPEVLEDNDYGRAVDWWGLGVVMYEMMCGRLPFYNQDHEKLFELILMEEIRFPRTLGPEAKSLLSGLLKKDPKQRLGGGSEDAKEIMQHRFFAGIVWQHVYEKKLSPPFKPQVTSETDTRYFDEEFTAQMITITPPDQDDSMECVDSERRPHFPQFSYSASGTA

[8] = system: MDA-MB-231; experiment: Reversal of inhibition in anchorage-independent colony formation of human MDA-MB-231 cells transfected with FOXO3a-specific small interfering RNA by soft agar colony forming assay; type: functional, cell-based
[9] = system: Osteoblast; experiment: Effect on MAD homolog 1 gene expression in rat primary osteoblast cells assessed as expression ratio of treated to untreated control by microarray analysis; type: functional
[10] = system: Osteoblast; experiment: Effect on epidermal growth factor gene expression in rat primary osteoblast cells assessed as expression ratio of treated to untreated control by microarray analysis; type: functional
[11] = system: MDA-MB-231; experiment: Enhancement of FOXO3a nuclear accumulation in human MDA-MB-231 cells transfected with dominant negative Akt mutant; type: functional, cell-based
Outline: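 MDA-MB-231 cells transfected with vector, constitutively active Akt or dominant negative Akt, treated ± compound; analyzed by Western blotting and BMP-2 promoter luciferase activity.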

[12] = system: Osteoblast; experiment: Increase in osteopontin levels in rat primary osteoblast cells at 1 uM after 72 hrs by ELISA; type: functional, cell-based
Outline: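 Cells treated with 1 μm for 72 h; osteocalcin or osteopontin in culture medium by sandwich ELISA, HRP-streptavidin/TMB, 450 nm; percent change versus untreated control.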

[13] = system: Osteoblast; experiment: Increase in osteocalcin mRNA levels in rat primary osteoblast cells at 1 uM after 72 hrs by RT-PCR; type: functional, cell-based
Outline: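 Cells treated with 1 μm for 72 h; osteocalcin and osteopontin mRNA by RT-PCR, 30 cycles (95/52/72 °C, 1 min each), ethidium bromide–stained agarose gels; repeated at least twice from at least two cDNA preparations.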

[14] = Reversal of increase in pBMP2 expression in mouse MC3T3-E1 cells at 1 uM by luciferase method in presence of PP2; type: functional, cell-based
Outline: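 BMP-2 promoter activity measured by dual-luciferase assay and expressed relative to the untreated vector control.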

[15] = system: Osteoblast; experiment: Effect on cathepsin K gene expression in rat primary osteoblast cells assessed as expression ratio of treated to untreated control by microarray analysis; type: functional
[16] = system: MC3T3-E1; experiment: Increase in proliferation of mouse MC3T3-E1 cells assessed as fraction of cells in S phase at 0.1 to 10 uM after 24 hr by flow cytometry; type: functional, cell-based
[17] = system: Osteoblast; experiment: Effect on procollagen 4 alpha 1 gene expression in rat primary osteoblast cells assessed as expression ratio of treated to untreated control by microarray analysis; type: functional; outline: as §1
[18] = system: Osteoblast; experiment: Effect on procollagen 9 alpha 1 gene expression in rat primary osteoblast cells assessed as expression ratio of treated to untreated control by microarray analysis; type: functional; outline: as §1
[19] = system: Osteoblast; experiment: Effect on integrin alpha 2b gene expression in rat primary osteoblast cells assessed as expression ratio of treated to untreated control by microarray analysis; type: functional; outline: as §1
[20] = system: Osteoblast; experiment: Effect on bone morphogenetic protein 3 gene expression in rat primary osteoblast cells assessed as expression ratio of treated to untreated control by microarray analysis; type: functional
[21] = Reversal of increase in BMP2 expression in mouse MC3T3-E1 cells expressing small interfering RNA for FOXA1 protein at 1 uM by Western blot; type: functional, cell-based
[22] = system: Osteoblast; experiment: Effect on tumor necrosis factor gene expression in rat primary osteoblast cells assessed as expression ratio of treated to untreated control by microarray analysis; type: functional
Outline: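 GEArray Q series Mouse Osteogenesis cDNA array profiling osteogenic-differentiation genes in treated versus vehicle-treated primary osteoblasts.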

[23] = system: MDA-MB-231; experiment: Reversal of induction of FOXO3a nuclear accumulation in human MDA-MB-231 cells transfected with constitutively activated Akt mutant; type: functional, cell-based
[24] = system: Rattus norvegicus; experiment: Increase in serum BMP2 levels in ovariectomized Wistar rat at 10 mg/kg, po after 10 weeks by ELISA relative to sham operated control; type: functional, organism-based; set-up: dose 10 mg/kg
Outline: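 Ovariectomized rats given indicated doses or estrogen by oral feeding; serum BMP-2 by ELISA 10 weeks after surgery; compared with sham-operated group; n = 8/group, means ± S.D.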

With Oc1ccc(/C=C/c2cc(O)cc(O)c2)cc1 [RESVERATROL] the Activity [1] was “Active”, the Ratio [2] was 0.46 and the Ratio [3] was 4.64. For the same compound, the Activity [4] was “Active”, the Ratio [5] was 0.38 and the Activity [6] was “Active”. For the same compound, the Activity [7] was “Active”, the Activity [8] was “Active” and the Ratio [9] was 3.24. For the same compound, the Ratio [10] was 0.55, the Activity [11] was “Active” and the Activity [12] was “Active”. For the same compound, the Activity [13] was “Active”, the Activity [14] was “Active” and the Ratio [15] was 5.6. For the same compound, the Activity [16] was “Active”, the Ratio [17] was 8.15 and the Ratio [18] was 3.99. The Ratio [19] was 0.57, the Ratio [20] was 0.27 and the Activity [21] was “Active”. The Ratio [22] was 0.46, the Activity [23] was “Active” and the Activity [24] was “Active”.
